Reference: ChEMBL document CHEMBL1155155, “Single-dose pharmacokinetics of intravenous itraconazole and hydroxypropyl-beta-cyclodextrin in infants, children, and adolescents” (Antimicrob Agents Chemother, 2007)

Assays:
[1] = tested on: Homo sapiens; experiment: Toxicity in human at risk for fungal infection assessed as occurrence of adverse events at 2.5 mg/kg, iv in 0.1 g/kg hydroxypropyl-beta-cyclodextrin administered as single dose; format: organism-based; parameters: dose 2.5 mg/kg, route intravenous; conditions: in vivo
Outline: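 Safety was assessed by medical history, physical examination, complete blood count, serum chemistry, liver function tests and urinalysis. These were done before the single 1-h IV infusion and again at study completion. Subjects stayed at the study facility through 24 h postdose.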

[2] = tested on: Homo sapiens; experiment: Tmax in children of >6-12 yrs age at risk for fungal infection assessed as hydroxyitraconazole level at 2.5 mg/kg, iv in 0.1 g/kg hydroxypropyl-beta-cyclodextrin administered as single dose; format: ADME, organism-based; parameters: dose 2.5 mg/kg, route intravenous; conditions: in vivo
Outline: (§1)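 Single 1-h constant-rate IV infusion. Venous plasma sampled predose and to 120 h (>2 y) or 96 h (<2 y), then stored at –20°C. Hydroxyitraconazole was measured by borate/isoamylalcohol-heptane extraction, HCl back-extraction, C18 HPLC and UV 263 nm, with a linear range of 5–5,000 ng/ml. Noncompartmental analysis: Cmax and tmax by inspection, AUC0-24 by trapezoidal rule.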

[3] = tested on: Homo sapiens; experiment: Half life in adolescents of >12-16 yrs age at risk for fungal infection assessed as hydroxyitraconazole level at 2.5 mg/kg, iv in 0.1 g/kg hydroxypropyl-beta-cyclodextrin administered as single dose; format: ADME, organism-based; parameters: dose 2.5 mg/kg, route intravenous; conditions: in vivo; outline: as §1
[4] = tested on: Homo sapiens; experiment: AUC (0 to 24 hrs) in human at risk for fungal infection assessed as hydroxyitraconazole level at 2.5 mg/kg, iv in 0.1 g/kg hydroxypropyl-beta-cyclodextrin administered as single dose; format: ADME, organism-based, Plasma; parameters: time < 24 hr, dose 2.5 mg/kg, route intravenous; conditions: in vivo; outline: as §1
[5] = AUC (0 to 24 hrs) in infants of 0.6-2 yrs age at risk for fungal infection at 2.5 mg/kg, iv in 0.1 g/kg hydroxypropyl-beta-cyclodextrin administered as single dose; format: ADME, organism-based; parameters: time < 24 hr, dose 2.5 mg/kg, route intravenous; conditions: human, plasma
Outline: (§2)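 Single 1-h IV infusion. Plasma sampled from the contralateral limb predose and at 1–120 h (>2 y) or 1–96 h (<2 y). Itraconazole was extracted with internal standard and quantified by C18 HPLC with UV 263 nm detection, linear range 2–2,000 ng/ml. Noncompartmental analysis: Cmax by inspection, AUC0-24 by trapezoidal rule, AUC extrapolated via λz, CL and Vz from AUC0-∞.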

[6] = Clearance in infants of 0.6-2 yrs age at risk for fungal infection at 2.5 mg/kg, iv in 0.1 g/kg hydroxypropyl-beta-cyclodextrin administered as single dose; format: ADME, organism-based; parameters: dose 2.5 mg/kg, route intravenous; conditions: human, in vivo; outline: as §2
[7] = tested on: Homo sapiens; experiment: Tmax in human at risk for fungal infection assessed as hydroxyitraconazole level at 2.5 mg/kg, iv in 0.1 g/kg hydroxypropyl-beta-cyclodextrin administered as single dose; format: ADME, organism-based; parameters: dose 2.5 mg/kg, route intravenous; conditions: in vivo; outline: as §1
[8] = tested on: Homo sapiens; experiment: Half life in human at risk for fungal infection assessed as hydroxyitraconazole level at 2.5 mg/kg, iv in 0.1 g/kg hydroxypropyl-beta-cyclodextrin administered as single dose; format: ADME, organism-based; parameters: dose 2.5 mg/kg, route intravenous; conditions: in vivo; outline: as §1
[9] = AUC (0 to 24 hrs) in children of >6-12 yrs age at risk for fungal infection at 2.5 mg/kg, iv in 0.1 g/kg hydroxypropyl-beta-cyclodextrin administered as single dose; format: ADME, organism-based; parameters: time < 24 hr, dose 2.5 mg/kg, route intravenous; conditions: human, plasma; outline: as §2
[10] = tested on: Homo sapiens; experiment: Tmax in adolescents of >12-16 yrs age at risk for fungal infection assessed as hydroxyitraconazole level at 2.5 mg/kg, iv in 0.1 g/kg hydroxypropyl-beta-cyclodextrin administered as single dose; format: ADME, organism-based; parameters: dose 2.5 mg/kg, route intravenous; conditions: in vivo; outline: as §1
[11] = tested on: Homo sapiens; experiment: AUC (0 to 24 hrs) in children of >2-6 yrs age at risk for fungal infection at 2.5 mg/kg, iv in 0.1 g/kg hydroxypropyl-beta-cyclodextrin administered as single dose; format: ADME, organism-based, Plasma; parameters: time < 24 hr, dose 2.5 mg/kg, route intravenous; conditions: in vivo; outline: as §2
[12] = Apparent volume of distribution in adolescents of >12-16 yrs age at risk for fungal infection at 2.5 mg/kg, iv in 0.1 g/kg hydroxypropyl-beta-cyclodextrin administered as single dose; format: ADME, organism-based; parameters: dose 2.5 mg/kg, route intravenous; conditions: human, in vivo; outline: as §2
[13] = Cmax in children of >2-6 yrs age at risk for fungal infection at 2.5 mg/kg, iv in 0.1 g/kg hydroxypropyl-beta-cyclodextrin administered as single dose; format: ADME, organism-based; parameters: dose 2.5 mg/kg, route intravenous; conditions: human, in vivo; outline: as §2
[14] = tested on: Homo sapiens; experiment: AUC (0 to 24 hrs) in children of >6-12 yrs age at risk for fungal infection assessed as hydroxyitraconazole level at 2.5 mg/kg, iv in 0.1 g/kg hydroxypropyl-beta-cyclodextrin administered as single dose; format: ADME, organism-based, Plasma; parameters: time < 24 hr, dose 2.5 mg/kg, route intravenous; conditions: in vivo; outline: as §1
[15] = tested on: Homo sapiens; experiment: Cmax in adolescents of >12-16 yrs age at risk for fungal infection assessed as hydroxyitraconazole level at 2.5 mg/kg, iv in 0.1 g/kg hydroxypropyl-beta-cyclodextrin administered as single dose; format: ADME, organism-based; parameters: dose 2.5 mg/kg, route intravenous; conditions: in vivo; outline: as §1
[16] = tested on: Homo sapiens; experiment: Cmax in children of >6-12 yrs age at risk for fungal infection assessed as hydroxyitraconazole level at 2.5 mg/kg, iv in 0.1 g/kg hydroxypropyl-beta-cyclodextrin administered as single dose; format: ADME, organism-based; parameters: dose 2.5 mg/kg, route intravenous; conditions: in vivo
Outline: (§3)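 Single constant-rate IV infusion over 1 h. Heparinised venous plasma was drawn predose and at 1–120 h (>2 yr) or 1–96 h (<2 yr, randomised to the itraconazole/metabolite arm), then stored at –20°C. Analysis used borate-buffered liquid-liquid extraction with internal standard, C18 HPLC and UV detection at 263 nm, linear 5–5,000 ng/ml. Individual Cmax was read by visual inspection, noncompartmental.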

[17] = Apparent volume of distribution in children of >6-12 yrs age at risk for fungal infection at 2.5 mg/kg, iv in 0.1 g/kg hydroxypropyl-beta-cyclodextrin administered as single dose; format: ADME, organism-based; parameters: dose 2.5 mg/kg, route intravenous; conditions: human, in vivo; outline: as §2
[18] = Half life in infants of 0.6-2 yrs age at risk for fungal infection at 2.5 mg/kg, iv in 0.1 g/kg hydroxypropyl-beta-cyclodextrin administered as single dose; format: ADME, organism-based; parameters: dose 2.5 mg/kg, route intravenous; conditions: human, in vivo; outline: as §2
[19] = Apparent volume of distribution in human at risk for fungal infection at 2.5 mg/kg, iv in 0.1 g/kg hydroxypropyl-beta-cyclodextrin administered as single dose; format: ADME, organism-based; parameters: dose 2.5 mg/kg, route intravenous; conditions: in vivo; outline: as §2
[20] = tested on: Homo sapiens; experiment: Half life in children of >6-12 yrs age at risk for fungal infection assessed as hydroxyitraconazole level at 2.5 mg/kg, iv in 0.1 g/kg hydroxypropyl-beta-cyclodextrin administered as single dose; format: ADME, organism-based; parameters: dose 2.5 mg/kg, route intravenous; conditions: in vivo; outline: as §1
[21] = tested on: Homo sapiens; experiment: Cmax in children of >2-6 yrs age at risk for fungal infection assessed as hydroxyitraconazole level at 2.5 mg/kg, iv in 0.1 g/kg hydroxypropyl-beta-cyclodextrin administered as single dose; format: ADME, organism-based; parameters: dose 2.5 mg/kg, route intravenous; conditions: in vivo; outline: as §3
[22] = tested on: Homo sapiens; experiment: AUC (0 to 24 hrs) in children of >2-6 yrs age at risk for fungal infection assessed as hydroxyitraconazole level at 2.5 mg/kg, iv in 0.1 g/kg hydroxypropyl-beta-cyclodextrin administered as single dose; format: ADME, organism-based, Plasma; parameters: time < 24 hr, dose 2.5 mg/kg, route intravenous; conditions: in vivo; outline: as §1
[23] = tested on: Homo sapiens; experiment: AUC (0 to 24 hrs) in adolescents of >12-16 yrs age at risk for fungal infection assessed as hydroxyitraconazole level at 2.5 mg/kg, iv in 0.1 g/kg hydroxypropyl-beta-cyclodextrin administered as single dose; format: ADME, organism-based, Plasma; parameters: time < 24 hr, dose 2.5 mg/kg, route intravenous; conditions: in vivo; outline: as §1

In the case of `CCC(C)n1ncn(-c2ccc(N3CCN(c4ccc(OCC5COC(Cn6cncn6)(c6ccc(Cl)cc6Cl)O5)cc4)CC3)cc2)c1=O` (stereo not drawn) [ITRACONAZOLE], the Activity [1] is reported as “Toxic”, the Tmax [2] is reported as 1.7 h and the t1/2 [3] is reported as 12.3 h. The AUC [4] was 3811 ng·h/mL, the AUC(0-t) at 24 h [5] was 2120 ng·h/mL and the clearance [6] was 19.1 mL/min/kg. The Tmax [7] was 2.2 h, the t1/2 [8] was 13.3 h and the AUC(0-t) at 24 h [9] was 3760 ng·h/mL. It also gave a Tmax [10] of 1.2 h, an AUC [11] of 9510 ng·h/mL and a Vd [12] of 28.5 L/kg. It also gave a Cmax [13] of 1550 ng/mL, an AUC [14] of 4166 ng·h/mL and a Cmax [15] of 321 ng/mL. For the same compound, the Cmax [16] was 277 ng/mL, the Vd [17] was 13.9 L/kg and the half-life [18] was 13.3 h. It also gave a Vd [19] of 18.5 L/kg, a t1/2 [20] of 14.3 h and a Cmax [21] of 299 ng/mL. For the same compound, the AUC [22] was 4249 ng·h/mL and the AUC [23] was 3133 ng·h/mL.
